Fibroblast inh = blocks proliferation of human lung fibroblasts; LL 47 human lung fibroblast viability, ATP luminescence; hits give low values; viability, % at 10 µM; 1.1% of 85,000 active; AID 719;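 active = viability at or below 50% in the single dose screen; inactive = viability above 50%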;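 also: compound exposure lasted 72 h before the ATP readout; 100% = median luminescence of untreated cell-only wells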
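Assay system: human lung fibroblast line LL 47, low passage. Input: 1,150 fibroblasts seeded per well. Times: overnight cell rest, 72 h compound treatment at 37 °C. Evaluation: % viability of median cell-only signal. Technique: luminescent ATP detection, CellTiter-Glo. Control set: cell-only wells, no compound.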
H69AR growth 86K = growth inhibitors of human H69AR lung tumor cells; H69AR lung tumor viability, ATP luminescence, 72 h; hits give low values; viability, % at 10 µM; 6% of 85,000 active;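 active = viability at or below 40%; inactive = viability above 40%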;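 also: multidrug resistant small cell line overexpressing MRP-1 efflux transporter; 100% = mean luminescence of untreated control wells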
HCT116 PTEN-null = growth suppressors of cells with PTEN tumor suppressor deletion; viability, % at 10 µM; HCT116 PTEN-null viability, CellTiter-Glo, 60 h; hits give low values; 1.2% of 140,000 active;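 active = viability at or below a set limit, 4 SD under the median of all tested compounds, cut at about 3.7% in these data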;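 also: PTEN knockout HCT116 line with beta catenin targeted HCT116 as companion control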
HUVEC inhibit = human endothelial cell proliferation inhibition. HUVEC proliferation, CellTiter-Glo luminescence, 72 h; hits give low values. viability, % at 10 µM (by protocol). 1.1% of 86,000 active. AID 648;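 active = viability at or below 30%; inactive = viability above 30%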;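 also: 100% = median luminescence of DMSO-only cell control wells on each plate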
bCat KO growth = beta-catenin-lacking colon tumor cell growth suppression. HCT116 beta-catenin knockout viability, CellTiter-Glo, 60 h; hits give low values. viability, % at 10 µM. 1.5% of 140,000 active. AID 818;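 active = viability at or under a set limit, the compound median less 4 SD, cut at about 6% in these data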;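 also: 0% = Hyamine 1622 control at 20 µM and 100% = untreated cell control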
The depositor's hits bear a star; . = not tested or not shown. This excerpt belongs to a sample that is enriched for hits.

SMILES | Fibroblast inh | H69AR growth 86K | HCT116 PTEN-null | HUVEC inhibit | bCat KO growth
COc1ccc(OC)c2sc(N3CCCCC3)nc12 | 46* | 80 | 112 | 94 | 91
O=Cc1ccc2noc(-c3ccc(Cl)cc3)c2c1 | 105 | 39* | 23 | 81 | 31
CCc1ccccc1NC(=O)C(CC)Sc1nc2cc3c(cc2c(=O)n1Cc1ccco1)OCO3 (centres undefined) | 85 | 6.3* | 101 | 46 | 102
O=C(Nc1ncn[nH]1)C(F)(F)C(F)F | 107 | 89 | 104 | 102 | 100
O=[N+]([O-])c1cc(/C=N/O)ccc1SCc1ccccc1Cl | . | . | 82 | . | 101
CCc1cccc2c1NC(=O)C21N2CCCC2C(C(=O)c2ccc3ccccc3c2)C12C(=O)Nc1ccccc12 (centres undefined) | . | . | 6 | . | 9
COc1cccc2cc(C(=O)NCc3ccco3)c(=Nc3ccc(C(=O)O)cc3)oc12 | 85 | 12* | 49 | 78 | 67
O=C1c2[nH]nc(-c3ccccc3O)c2C(c2ccc(F)cc2)N1Cc1ccco1 (centres undefined) | 92 | 1.8* | 80 | 79 | 81
CCCCN1C(=O)C(O)(CC(=O)c2ccco2)c2cc(Br)ccc21 (centres undefined) | 68 | 21* | 15 | 65 | 14
COc1ccc(S(=O)(=O)Nc2cc3c4c(oc3c3ccccc23)CC(C)(C)CC4=O)cc1 | 100 | 15* | 23 | 69 | 39
COc1ccc(C(C)C)cc1S(=O)(=O)n1cnc(C)c1 | 91 | 27* | 45 | 64 | 52
O=C/C(=C\Nc1ccc(Cl)cn1)c1nc2ccccc2o1 | 105 | 93 | 87 | 80 | 90
NC(=O)C(=O)NN=C1CCC(c2ccccc2)CC1 (centres undefined) | . | . | 90 | . | 96
COc1ccccc1CNC(=O)COC(=O)c1ccc(S(=O)(=O)N2CCCC2)cc1 | 108 | 96 | 94 | 102 | 98
Cn1c(=O)c2c(nc(Cl)n2Cc2ccc(Cl)c(Cl)c2)n(C)c1=O | 97 | 73 | 67 | 85 | 74
COc1ccccc1N1CCN(c2cc(=O)n(Cc3ccc(F)cc3)c(=O)[nH]2)CC1 | 61 | 30* | 34 | 59 | 36
Cc1cccc2cc3c(N)c(C(=O)N4CCOCC4)sc3nc12 | 64 | 18* | 16 | 62 | 13
Cc1oc(C(=O)O)cc1COc1ccc2c3c(c(=O)oc2c1C)CCC3 | 111 | 73 | 106 | 99 | 89
Brc1ccc(CSc2nnc(-c3ccccn3)n2Cc2ccco2)cc1 | 49* | 21* | 10 | 52 | 11
O=c1c2c3nc4ccccc4nc3n(-c3ccc4c(c3)OCCO4)c2ncn1CC1CCCO1 (centres undefined) | 109 | 90 | . | 102 | .
CC(C)(C)c1ccc(OCCCNCc2ccccc2)cc1 | . | . | 23 | . | 22
CCn1c(SCC(=O)Nc2nc(C)cs2)nnc1C(NC(=O)c1ccccc1Cl)C(C)C (centres undefined) | 99 | 38* | 93 | 94 | 95
Cc1ccc(-c2nn(C)c(=O)c3ccccc23)cc1CNC(=O)Cn1nc(-c2ccccc2)c2ccccc2c1=O | 99 | 1.6* | 101 | 86 | 89
O=C(CC1c2ccccc2Oc2ccccc21)N1CCN(c2ccccn2)CC1 | 110 | 38* | 57 | 97 | 62
COc1cc(C(=O)Nc2cccc(-c3nc4cc(C)cc(C)c4o3)c2)cc(OC)c1OC | . | . | 90 | . | 98
SMILES | Fibroblast inh | H69AR growth 86K | HCT116 PTEN-null | HUVEC inhibit | bCat KO growth
CCOC(=O)c1cnc(-n2nc(C)cc2C)nc1Nc1ccc(C)cc1 | . | . | 71 | . | 58
COc1ccc2nc3ccccc3nc2c1NC(=O)c1ccc(Cl)cc1 | . | . | 91 | . | 81
CC(C)COC(=O)c1ccc2c(c1O)C(=O)c1ccccc1C2=O | 75 | 45 | 26 | 10* | 38
CN1CCN(C2=C(Cl)C(=O)C(c3cnc(N4CCCCC4)s3)=C(Cl)C2=O)CC1 | 5.8* | 1.6* | 1.6* | 70 | 1.7*
CCOC(=O)c1c(C)n(OCc2ccccc2)c2ccc3nonc3c12 | 94 | 53 | 74 | 72 | 71
CCC1Oc2ccc(C)cc2N(CC(=O)N(Cc2ccc3c(c2)OCO3)CC2CCCO2)C1=O (centres undefined) | 104 | 50 | 70 | 96 | 79
C=CCOc1cccc(C2c3c(oc4ccccc4c3=O)C(=O)N2c2ccccn2)c1 (centres undefined) | 87 | 26* | 77 | 63 | 73
O=C(NCc1ccccc1)c1c(O)c2cccc3c2n(c1=O)CCC3 | 96 | 73 | 55 | 97 | 58
COc1cccc(-c2nc(NC(C)C)c3ccccc3n2)c1O | 63 | 95 | 18 | 62 | 21
O=S(=O)(c1ccc2nc(COc3ccccc3)[nH]c2c1)N1CCOCC1 | 108 | 79 | 101 | 101 | 93
C=CCN1C(=O)/C(=C/c2ccc(N(C)C)cc2)S/C1=N\c1nnc(CC)s1 | 87 | 26* | 73 | 63 | 76
Cc1ccnc(NC(=O)CCCOc2cc(=O)n(C)c3ccccc23)c1 | . | . | 2.9* | . | 5.4*
CCc1c(C(=O)Nc2ccc(OC)cc2)[nH]c(C)c1C(C)=O | 92 | 26* | 65 | 85 | 60
COCCNc1ncnc2nc[nH]c12 | 103 | 112 | 105 | 92 | 96
Cc1cc(C)n(-c2nc(SCC(=O)Nc3nccs3)c3c4c(sc3n2)COC(C)(C)C4)n1 | 69 | 47 | 84 | 61 | 73
CCOC(=O)c1c(-c2ccccc2)csc1NC(=O)/C(C#N)=C/c1ccc(O)c(OC)c1 | . | . | 83 | . | 80
CCc1nnc(NC(=O)c2ccc(S(=O)(=O)N(CCOC)CCOC)cc2)o1 | 98 | 66 | 96 | 98 | 99
O=C(NCCC1=CCCCC1)c1ccc(F)cc1 | . | . | 94 | . | 93
Cc1c(NC(=O)c2cccc(NC(=O)c3ccco3)c2)cccc1C(=O)O | 98 | 96 | 90 | 98 | 91
COC(=O)c1ccc(/C=N/NS(=O)(=O)c2cc(C)ccc2C)cc1 | . | . | 92 | . | 94
CCOc1ccccc1NC(=S)N(Cc1cc2ccc(C)cc2[nH]c1=O)CC1CCCN1CC (centres undefined) | . | . | 1.2* | . | 2.5*
CCCCOc1cccc(C(=O)NC(=S)Nc2cccc(C(F)(F)F)c2)c1 | . | . | 96 | . | 89
CCOc1ccc(CCNC(=O)C2CCN(c3nnc(-n4cccc4)s3)CC2)cc1OCC | 105 | 40* | 91 | 98 | 109
Cn1c(=O)n(C)c2cc(NC(=O)CCl)ccc21 | 42* | 1.5* | 5 | 54 | 8
CSc1nsc(SCc2ccc(F)cc2)n1 | . | 30* | 110 | 110 | 97
Cc1ccc(-c2noc(CSc3nnc(Cc4ccccc4)n3-c3cccc(C)c3)n2)cc1 | 104 | 20* | 66 | 89 | 66
CN(C)c1ccc(CNc2ccc3c(c2)ncn3C)cc1 | 95 | 5.2* | 91 | 91 | 83
Cc1cccc(-c2nc(CSCC(=O)N3CCN(Cc4ccc5c(c4)OCO5)CC3)c(C)o2)c1 | 95 | 33* | 18 | 88 | 12
CCCCCCc1cc2cc(C(=O)NC)c(=N)oc2cc1O | . | . | 4 | . | 9
Clc1cccc2sc(N3CCCCC3)nc12 | . | . | 91 | . | 92
